Assay outcomes as filed in PubChem BioAssay.
An excerpt weighted towards active compounds, which were near 1.8% of everything screened.
RanGTP-Impb inh: inhibitors of RanGTP-importin-beta interaction, primary screen, biochemical, FRET, CFP-Ran, YFP-importin-beta, homogeneous. Ran GTPase (GTP-bound) - importin-beta complex. cell-free CFP-Ran/YFP-importin-beta FRET ratio. inhibition, % (concentration not given with the values). actives 1.1% (n = 300,000);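 active = more than half of the replicate wells show a fall in the fluorescence ratio signal beyond about 16%, limit read from the data, passing the limit was not always enough; inconclusive = exactly half of the replicate wells pass the set limit; inactive = fewer than half of replicates pass the limit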
Runt-CBFb FRET: inhibitors of RUNX1 Runt–CBFb binding, primary screen, biochemical, FRET, Cerulean-Runt, Venus-CBFb, uHTS. Runt-related transcription factor 1 (Homo sapiens) + Core-binding factor subunit beta …. Cerulean-Runt/Venus-CBFb FRET ratio 530/480, 1 h. inhibition, % at 20 µM. actives 0.46% (n = 220,000). AID 1496, 2009;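 active = inhibition over about 50% at 20 µM in the single-dose screen, limit read from the data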
Target sequence (Q01196 whole entry, looked up): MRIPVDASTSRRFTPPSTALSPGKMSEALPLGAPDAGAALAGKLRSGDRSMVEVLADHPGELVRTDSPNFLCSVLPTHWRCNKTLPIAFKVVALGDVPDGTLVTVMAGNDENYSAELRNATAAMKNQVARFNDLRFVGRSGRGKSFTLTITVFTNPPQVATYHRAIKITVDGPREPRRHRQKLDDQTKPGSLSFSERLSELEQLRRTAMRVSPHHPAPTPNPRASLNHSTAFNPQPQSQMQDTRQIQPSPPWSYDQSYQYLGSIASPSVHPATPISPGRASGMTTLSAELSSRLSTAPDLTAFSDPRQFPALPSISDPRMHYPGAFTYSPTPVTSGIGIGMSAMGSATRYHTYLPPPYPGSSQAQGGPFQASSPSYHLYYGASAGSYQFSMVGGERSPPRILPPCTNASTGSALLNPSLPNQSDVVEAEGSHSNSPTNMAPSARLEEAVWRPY
Target sequence (Q13951 whole entry, looked up): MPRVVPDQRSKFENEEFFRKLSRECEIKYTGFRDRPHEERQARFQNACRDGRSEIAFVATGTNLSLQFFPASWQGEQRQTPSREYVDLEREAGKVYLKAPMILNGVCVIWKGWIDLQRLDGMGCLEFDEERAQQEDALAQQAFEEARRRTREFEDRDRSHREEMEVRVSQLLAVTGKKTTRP
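test system = Cerulean-Runt domain fusion protein, energy donor | probe or stimulus = Venus-CBFb binding partner, 100 nM | incubation = two 1 h room-temperature incubations shielded from light | detection = fluorescence energy transfer, 422 nm excitation, 530/480 nm emission | measure = loss of energy transfer signal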
Runt-SMMHC FRET: inhibitors of RUNX1 Runt–CBFb-SMMHC binding, primary screen, biochemical, FRET, Cerulean-Runt, Venus-CBFb-SMMHC, uHTS; Runt-related transcription factor 1 (Homo sapiens) + Core-binding factor subunit beta …; Cerulean-Runt/Venus-CBFb-SMMHC FRET ratio 530/480, 1 h; inhibition, % at 20 µM; actives 0.74% (n = 220,000);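 active = mean inhibition across duplicate retests at 20 µM reaching about 50%, limit read from the data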;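 note: inhibitors lower the FRET ratio by blocking Runt binding to CBFb-SMMHC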
Hck Nef HTS: inhibitors of Nef-activated human Hck kinase, primary screen, biochemical, Z-Lyte FRET, 384-well, Hck-YEEI | actives 0.68% (n = 220,000) | Recombinant Hck-YEEI plus Nef, Z-Lyte FRET kinase assay | inhibition, % at 20 µM | Tyrosine-protein kinase HCK (Homo sapiens), P08631;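 active = Hck-Nef kinase inhibition above about 50%, limit read from the data; inactive = inhibition below that limit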
RUNX1 CBFb TR: inhibitors of RUNX1 Runt–CBFb binding, biochemical, TR-FRET; shares compounds with Runt-CBFb FRET; TR-FRET RUNX1 Runt domain-CBFb binding; inhibition, % at 20 µM; actives 20% (n = 480); in the data active = inhibition above about 40%
Numbers stand for hits; 0 = inactive; ? = inconclusive; - = no result shown.

SMILES | RanGTP-Impb inh | Runt-CBFb FRET | Runt-SMMHC FRET | Hck Nef HTS | RUNX1 CBFb TR
CCn1nc(NC(=O)C(C)C)c2cc3ccc(C)cc3nc21 | 0 | - | - | - | -
O=C(O)c1cnc2ccccc2n1 | 0 | 0 | 0 | 0 | -
CCN(CC)c1ccc(/C=N/NC(=O)c2ccco2)c(O)c1 | 62.9 | 74.8 | 81.6 | 0 | 0
Nc1cccnc1Sc1ccc([N+](=O)[O-])cn1 | 0 | 54 | 0 | 0 | 0
Cn1ccnc1C(O)c1ccccc1 (stereo unspecified) | 0 | 0 | 0 | 0 | -
O=S(=O)(NC1CC1)c1ccc(Cl)cc1F | 0 | - | - | - | -
CCn1c(C)c(C)c2cc(C(=O)NCCCN3CCCCC3C)ccc21 (stereo unspecified) | 0 | - | - | - | -
COc1ccc(-n2c(SCC(=O)NCc3ccco3)nc3sc4c(c3c2=O)CCN(C)C4)cc1 | 0 | - | - | - | -
O=C(Nc1ccc2c(c1)CCCN2C(=O)c1ccccc1)c1ccccc1 | 0 | - | - | - | -
O=C(NCCN1CCOCC1)c1ccc2ccccc2n1 | 0 | 0 | 0 | 0 | -
CNc1nc(Cl)c(SC)c(NCc2cccc(OC)c2)n1 | 0 | - | - | - | -
CC(=O)N1CC[n+]2c(-c3ccc(Cl)cc3)csc21 | 0 | 60 | 58 | 0 | 0
Cc1sc2ncn(/N=C/c3ccco3)c(=O)c2c1C | 0 | 0 | 0 | 0 | -
Oc1ccc(-c2csc(Nc3ncccn3)n2)cc1O | 0 | 50.4 | 0 | 0 | 41.7
Cc1cccc(N2CCc3c2nc2ccc(Br)cc2c3N)c1 | 0 | 57.1 | 0 | 0 | 0
COc1cccc(C(=O)C2=NN(C(C)=O)CC2c2ccco2)c1 (stereo unspecified) | 0 | - | 0 | 0 | -
COc1ccc(CCn2c(=N)c(C(=O)NCC3CCCO3)cc3c(=O)n4ccccc4nc32)cc1OC (stereo unspecified) | 0 | - | - | - | -
COc1ccc(N(CC(=O)NCCSCc2ccccc2Cl)S(C)(=O)=O)cc1Cl | 0 | - | - | - | -
CCN1C(=O)c2ccccc2Sc2ccc(C(=O)NC(C)C)cc21 | 0 | - | - | - | -
Cc1cc(O)ccc1N/C=C(\C#N)c1nc2ccccc2o1 | 0 | 53 | 0 | 0 | 0
Oc1ccc(-c2csc(Nc3ncccn3)n2)c(O)c1 | ? | 0 | 0 | 0 | -
COc1cc(Cl)c(C)cc1NC(=S)NN | 0 | 51.4 | 0 | 0 | 0
Oc1cc(-n2cccn2)c(O)cc1-n1cccn1 | 0 | 52.6 | 100.0 | 0 | 0
C/C(=C\C(=O)c1ncc(C(F)(F)F)cc1Cl)N(C)C | 0 | 0 | 0 | 0 | -
CCNC(=S)N(Cc1cc2cc(C)cc(C)c2[nH]c1=O)C1CCCC1 | 0 | 0 | 0 | 0 | -
SMILES | RanGTP-Impb inh | Runt-CBFb FRET | Runt-SMMHC FRET | Hck Nef HTS | RUNX1 CBFb TR
Cc1nc(-c2ccc([N+](=O)[O-])cc2)nc2[nH]ccc(=O)c12 | 0 | - | - | - | -
COc1ccc(CNC(=O)C2CCN(S(=O)(=O)c3c(C)noc3/C=C/N(C)C)CC2)cc1 | 0 | - | - | - | -
CCOC(=O)CCC(=O)Nc1ccccc1C(N)=O | 0 | 0 | 0 | 0 | -
CCOC(=O)N1CCC(NC(=O)c2ccc3c(c2)N(C)CCS3)CC1 | - | 67 | - | 0 | 50
O=S1(=O)CCOCCCN1Cc1ccccc1F | 0 | - | - | - | -
CCCCc1c(C)c(C#N)c2nc3ccccc3n2c1Nc1c(C)n(C)n(-c2ccccc2)c1=O | 20.5 | 52.8 | 65.1 | 0 | 0
CC(C)[C@H](NC(=O)c1cccc(CN(Cc2ccccc2)C(=O)c2ccccc2)c1)C(=O)O | 0 | - | - | - | -
CC(C)NC(=O)c1cccc(Cn2cc(Cl)cn2)c1 | 0 | 53.6 | 0 | 0 | 0
O=C(CSc1ncnc2ccccc12)c1cccs1 | 0 | 54 | 90 | 0 | 0
CCN(CC)c1ccc(/C=N/NC(=O)c2ccco2)cc1 | 0 | 0 | 0 | 0 | -
CCOc1ccccc1N1CCN(C(=O)c2cc(-c3cc(OC)ccc3OC)nc3ccccc23)CC1 | 0 | - | - | - | -
COc1ccc2ccccc2c1C(O)c1nccn1C (stereo unspecified) | 0 | 55.2 | 114.8 | 0 | 0
COc1ccc(-n2nnnc2SCC(=O)N2CCOCC2)cc1 | 0 | 0 | 0 | 0 | -
O=C(Nc1ccc(Cl)c(-c2nc3ccccc3[nH]2)c1)c1ccc2c(c1)OCO2 | 0 | 64.9 | 0 | 0 | 0
CC(=O)N(c1ccc2oc(=O)sc2c1)S(=O)(=O)c1cccs1 | 0 | 72 | 63 | 0 | 0
Cc1c(Nc2c3ccccc3nc3ccccc23)c(=O)n(-c2ccccc2)n1C | 56.0 | 114.2 | 0 | 0 | 0
COCc1cc(=O)[nH]c(-c2ccccc2OC(F)(F)F)n1 | 0 | 0 | 0 | 0 | -
CCCCOC(=O)Nc1ccccc1C(N)=O | ? | 51 | 0 | 0 | 0
CCN1CCN(C(=S)c2ccc(O)cc2)CC1 | 0 | 54 | 0 | 0 | 0
COC(=O)C(C)n1nnc2sc(-c3ccccc3)cc2c1=O (stereo unspecified) | - | 58.3 | 124.3 | 0 | 0
O=C(NCc1ccc(F)cc1)c1noc2c1CCCC2 | 0 | 54 | 0 | 0 | 0
COc1ccc(N2CCN(C(=O)CSc3nnc(NC(=O)C4CCC4)s3)CC2)cc1 | 0 | 0 | 0 | 0 | -
CN(CCC#N)C(=O)COC(=O)c1c2c(nc3ccccc13)/C(=C/c1ccco1)CC2 | 0 | 74 | - | 0 | 63
Cc1noc(NS(=O)(=O)c2ccc(NC(=O)C(CC(C)C)N3C(=O)c4ccccc4C3=O)cc2)c1C (stereo unspecified) | 0 | 0 | 0 | 0 | -
CC1(C)CC(NC(=O)c2cccc(Cl)c2)CC(C)(C)N1 | 0 | - | - | - | -
SMILES | RanGTP-Impb inh | Runt-CBFb FRET | Runt-SMMHC FRET | Hck Nef HTS | RUNX1 CBFb TR
C=CCNC(=O)/C(C#N)=C/c1c(N(Cc2ccccc2)Cc2ccccc2)nc2ccccn2c1=O | 0 | 51.1 | 71.0 | 0 | 0
CCOC(=O)C1=C(Cc2ccc(C)cc2)C(=O)c2ccccc2C1=O | 0 | 50.3 | 50.7 | 0 | 0
COc1ccc(C2CC(=O)c3cnn(-c4nc(C)cc(C)n4)c3C2)cc1 (stereo unspecified) | - | 0 | 0 | 0 | -
CC(C)C(=O)N(c1ccc2oc(=O)sc2c1)S(=O)(=O)c1cccs1 | 0 | 58 | 0 | 0 | 0
CN(C)c1nc(-c2cccs2)cc(C(F)(F)F)c1C#N | 73 | 53 | 92 | 0 | 0
N#CC1(C#N)COC23CCCCC2C1(C#N)C(=N)O3 (stereo unspecified) | 30.5 | 63.1 | 80.4 | 0 | 0
c1ccc(-c2csc(NNC3=NCCCCC3)n2)cc1 | 0 | 50.9 | 0 | 0 | 43.5
c1ccc(-c2onc3cc4c(cc23)OCCO4)cc1 | 0 | 77.4 | 103.9 | 0 | 0
O=C(O)C[C@H]1c2cc(C(F)(F)F)ccc2S(=O)(=O)N1C1CCN(Cc2ccccc2)CC1 | 0 | - | - | - | -
CCCCn1c(-c2ccncc2)nc2c1c(=O)[nH]c(=O)n2CC(C)C | 0 | 75 | 0 | 0 | 0
N#CC1=C2SCCN2C(=O)C(C#N)C12CCCCC2 (stereo unspecified) | 0 | 56 | 0 | 0 | 0
